Measurements as given in ChEMBL document CHEMBL3232828, “A potential CARB-pharmacophore for antineoplastic activity: part 1” (2014).

Columns and labels:
Format in all cases: functional
HeLa [1] = assay: Cytotoxicity against hormone-dependent human HeLa cells at 6 mM after 12 hrs by CCK-8 assay
How it was run: (§1)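 HeLa cells (adherent) in F-12K medium with fetal bovine serum and penicillin-streptomycin, 37 °C, 5% CO2. Seeded at 1 × 10^4 cells/well and allowed to form a monolayer for 12 h. Treated 12 h at the stated concentration. Medium then replaced with serum-free medium containing 10% CCK-8 for 3 h. OD read at 450 nm. Viability% = 100 × (S−B)/(K−B) against blank and untreated control.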

MCF7 [2] = assay: Cytotoxicity against hormone-dependent human MCF7 cells at 4 mM after 12 hrs by CCK-8 assay
How it was run: (§2)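 MCF-7 monolayers grown in DMEM plus FBS and penicillin-streptomycin (37 °C, 5% CO2), plated 5 × 10^4 cells/well 12 h before dosing. Exposure 12 h at the listed concentration. Viability measured by WST-8 (CCK-8) reduction: 10% CCK-8 in serum-free medium, 3 h, absorbance 450 nm. Viability% = 100 × (sample−blank)/(control−blank).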

LoVo [3] = assay: Cytotoxicity against hormone-independent human LoVo cells at 8 mM after 12 hrs by CCK-8 assay
How it was run: (§3)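 For LoVo colorectal adenocarcinoma cells, cultured in DMEM supplemented with FBS and penicillin-streptomycin (37 °C, 5% CO2), 2.5 × 10^4 cells/well were plated 12 h ahead, then treated 12 h. Read-out: CCK-8 (10% in serum-free medium, 3 h), absorbance 450 nm. Percent viability = 100 × (S−B)/(K−B) using blank and control wells.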

A549 [4] = assay: Cytotoxicity against hormone-independent human A549 cells at 8 mM after 12 hrs by CCK-8 assay
How it was run: (§4)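 A549 adherent cells in DMEM with FBS and penicillin-streptomycin at 37 °C, 5% CO2. Seeded at 1 × 10^4 cells/well and attached for 12 h. Compound applied for 12 h, followed by 3 h in serum-free medium with 10% CCK-8. OD at 450 nm. Viability expressed as 100 × (S−B)/(K−B) relative to untreated cells.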

LoVo [5] = assay: Cytotoxicity against hormone-independent human LoVo cells at 2 mM after 12 hrs by CCK-8 assay; how it was run: as §3
A549 [6] = assay: Cytotoxicity against hormone-independent human A549 cells at 6 mM after 12 hrs by CCK-8 assay; how it was run: as §4
HeLa [7] = assay: Cytotoxicity against hormone-dependent human HeLa cells at 8 mM after 12 hrs by CCK-8 assay; how it was run: as §1
MCF7 [8] = assay: Cytotoxicity against hormone-dependent human MCF7 cells at 2 mM after 12 hrs by CCK-8 assay; how it was run: as §2
K562 [9] = assay: Cytotoxicity against human K562 cells at 2 mM after 12 hrs by CCK-8 assay
How it was run: (§5)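 Suspension K562 cells maintained in RPMI 1640 with FBS and penicillin-streptomycin at 37 °C, 5% CO2. Seeded at 2 × 10^4 cells/well and exposed 12 h at the given concentration. Then incubated 3 h with 10% CCK-8 in serum-free medium. OD 450 nm. Viability% = 100 × (S−B)/(K−B) versus blank and untreated control.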

K562 [10] = assay: Cytotoxicity against human K562 cells at 4 mM after 12 hrs by CCK-8 assay; how it was run: as §5
HeLa [11] = assay: Cytotoxicity against hormone-dependent human HeLa cells at 4 mM after 12 hrs by CCK-8 assay; how it was run: as §1
K562 [12] = assay: Cytotoxicity against human K562 cells at 6 mM after 12 hrs by CCK-8 assay; how it was run: as §5
MCF7 [13] = assay: Cytotoxicity against hormone-dependent human MCF7 cells at 6 mM after 12 hrs by CCK-8 assay; how it was run: as §2
MCF7 [14] = assay: Cytotoxicity against hormone-dependent human MCF7 cells at 8 mM after 12 hrs by CCK-8 assay; how it was run: as §2
HeLa [15] = assay: Cytotoxicity against hormone-dependent human HeLa cells at 2 mM after 12 hrs by CCK-8 assay; how it was run: as §1
LoVo [16] = assay: Cytotoxicity against hormone-independent human LoVo cells at 4 mM after 12 hrs by CCK-8 assay; how it was run: as §3
A549 [17] = assay: Cytotoxicity against hormone-independent human A549 cells at 2 mM after 12 hrs by CCK-8 assay; how it was run: as §4
LoVo [18] = assay: Cytotoxicity against hormone-independent human LoVo cells at 6 mM after 12 hrs by CCK-8 assay; how it was run: as §3
A549 [19] = assay: Cytotoxicity against hormone-independent human A549 cells at 4 mM after 12 hrs by CCK-8 assay; how it was run: as §4
K562 [20] = assay: Cytotoxicity against human K562 cells at 8 mM after 12 hrs by CCK-8 assay; how it was run: as §5

SMILES | Activity (HeLa [1]) | Activity (MCF7 [2]) | Activity (LoVo [3]) | Activity (A549 [4]) | Activity (LoVo [5]) | Activity (A549 [6]) | Activity (HeLa [7]) | Activity (MCF7 [8]) | Activity (K562 [9]) | Activity (K562 [10]) | Activity (HeLa [11]) | Activity (K562 [12]) | Activity (MCF7 [13]) | Activity (MCF7 [14]) | Activity (HeLa [15]) | Activity (LoVo [16]) | Activity (A549 [17]) | Activity (LoVo [18]) | Activity (A549 [19]) | Activity (K562 [20])
OC[C@H]1SC(O)[C@H](O)[C@@H](O)[C@@H]1O (stereo not given in full) | 99% | 25% | 88% | 97% | 28% | 96% | 98% | 17% | 6% | 45% | 90% | 94% | 40% | 49% | 70% | 54% | 79% | 85% | 96% | 98%
OC[C@@]12CO[C@H](O1)[C@H](O)[C@@H](O)[C@H]2O |  | 2% | 12% | 7% | 9% | 5% | 3% | 6% |  |  | 4% |  | 5% | 3% | 4% | 7% | 23% | 13% | 4% | 
O[C@@H]1[C@@H](O)[C@H](O)[C@]2(CO2)[C@@H](O)[C@H]1O | 2% | 46% | 24% | 26% |  | 20% | 7% | 22% | 6% | 20% |  | 26% | 53% | 66% |  |  |  | 5% |  | 36%
OCC1(O)SC[C@@H](O)C(O)C1O (single isomer, unassigned) | 48% | 7% | 42% | 55% | 28% | 46% | 51% | 3% |  |  | 30% |  | 3% | 2% | 28% | 25% | 44% | 32% | 44% | 
